Data: ChEMBL document CHEMBL1123490, “Synthesis and biological activities of oligo(8-bromoadenylates) as analogues of 5'-O-triphosphoadenylyl(2'----5')adenylyl(2'----5')adenosine” (J Med Chem, 1986)
pIC50: −log10 of the molar value. Each block holds one compound with its values, some of them ahead of it.

Assays:
[1] = target: T1, 2-5A-dependent ribonuclease (Mus musculus, UniProt Q05921); assay: (§1) Compound was tested for activation of RNase L by measuring concentration required for 50% inhibition of protein synthesis in mouse L cell extracts; format: cell-based
T1 sequence (Q05921 whole entry): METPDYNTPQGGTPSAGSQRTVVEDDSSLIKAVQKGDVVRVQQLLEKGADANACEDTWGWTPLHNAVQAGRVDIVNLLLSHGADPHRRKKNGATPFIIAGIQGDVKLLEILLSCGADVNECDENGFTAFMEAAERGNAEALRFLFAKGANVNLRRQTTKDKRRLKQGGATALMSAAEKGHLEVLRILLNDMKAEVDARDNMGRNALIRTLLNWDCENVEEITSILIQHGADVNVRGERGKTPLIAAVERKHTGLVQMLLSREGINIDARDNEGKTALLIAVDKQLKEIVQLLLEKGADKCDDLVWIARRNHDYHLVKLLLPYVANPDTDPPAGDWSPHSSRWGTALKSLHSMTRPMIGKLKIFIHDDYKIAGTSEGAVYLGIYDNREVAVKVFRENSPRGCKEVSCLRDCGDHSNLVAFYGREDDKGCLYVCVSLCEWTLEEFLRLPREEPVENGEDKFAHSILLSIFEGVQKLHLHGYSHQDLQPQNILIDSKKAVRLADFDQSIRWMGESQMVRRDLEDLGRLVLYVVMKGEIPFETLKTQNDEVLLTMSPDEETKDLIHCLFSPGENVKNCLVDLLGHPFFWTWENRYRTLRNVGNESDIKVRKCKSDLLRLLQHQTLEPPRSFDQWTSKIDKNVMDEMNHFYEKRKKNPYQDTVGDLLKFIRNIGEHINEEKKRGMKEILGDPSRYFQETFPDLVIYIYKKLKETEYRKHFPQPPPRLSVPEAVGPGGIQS

[2] = target: T1, 2-5A-dependent ribonuclease; assay: (§2) compound was tested for activation of RNase L by measuring concentration required for 50% inhibition of protein synthesis in mouse L cell extracts; format: cell-based
How it was run: (§3)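 Cell-free translation was run in mouse L cell extract programmed with EMCV RNA, with creatine kinase, amino acids and [3H]leucine added. At set times, aliquots were spotted onto filter disks presoaked in 15% trichloroacetic acid to measure incorporation. The value is the concentration giving 50% inhibition of protein synthesis.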

[3] = target: T2, 2-5A-dependent ribonuclease (Mus musculus) (UniProt Q05921); assay: as §2; format: cell-based; how it was run: as §3
T2 sequence (whole entry): T1 sequence (Q05921 whole entry)

[4] = target: T2, 2-5A-dependent ribonuclease (Mus musculus); assay: Binding affinity against 2-5A-dependent RNase L in mouse L cell extracts using ppp5'A2p5'A2'p5'A3'[32P]pCp as a radioactive probe; format: cell-free
How it was run: (§4)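 Crude mouse L cell extract served as the RNase L source, with ppp5'A2'p5'A2'p5'A3'[32P]p5'Cp as the radioactive probe, in a competition binding assay on nitrocellulose. The value is the analogue concentration giving 50% displacement of the probe from the endonuclease–nitrocellulose complex.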

Mus musculus [5] = species: Mus musculus; assay: Compound measured for the stability in 20% mouse in L cell extracts in the presence of ATP at 75 min; format: functional, organism-based
Mus musculus [6] = species: Mus musculus; assay: Compound measured for the stability in 20% mouse in L cell extracts in the absence of ATP at 30 min; format: functional
Mus musculus [7] = species: Mus musculus; assay: Compound measured for the stability in 20% mouse in L cell extracts in the absence of ATP at 0 min; format: functional
Mus musculus [8] = species: Mus musculus; assay: Compound measured for the stability in 20% mouse in L cell extracts in the absence of ATP at 90 min; format: functional
Mus musculus [9] = species: Mus musculus; assay: Compound measured for the stability in 20% mouse in L cell extracts in the presence of ATP at 0 min; format: functional, organism-based
Mus musculus [10] = species: Mus musculus; assay: Compound measured for the stability in 20% mouse in L cell extracts in the presence of ATP at 12 hr; format: functional, organism-based
Mus musculus [11] = species: Mus musculus; assay: Compound measured for the stability in 20% mouse in L cell extracts in the absence of ATP at 12 hr; format: functional
Mus musculus [12] = species: Mus musculus; assay: Compound measured for the stability in 20% mouse in L cell extracts in the presence of ATP at 220 min; format: functional, organism-based
Mus musculus [13] = species: Mus musculus; assay: Compound measured for the stability in 20% mouse in L cell extracts in the absence of ATP at 150 min; format: functional
[14] = target: T2, 2-5A-dependent ribonuclease (Mus musculus); assay: as §1; format: cell-based; how it was run: as §3
Mus musculus [15] = species: Mus musculus; assay: Compound measured for the stability in 20% mouse in L cell extracts in the absence of ATP at 240 min; format: functional
Mus musculus [16] = species: Mus musculus; assay: Compound measured for the stability in 20% mouse in L cell extracts in the presence of ATP at 40 min; format: functional, organism-based
Mus musculus [17] = species: Mus musculus; assay: Compound measured for the stability in 20% mouse in L cell extracts in the absence of ATP at 120 min; format: functional
Mus musculus [18] = species: Mus musculus; assay: Compound measured for the stability in 20% mouse in L cell extracts in the presence of ATP at 120 min; format: functional, organism-based
[19] = target: T2, 2-5A-dependent ribonuclease (Mus musculus); assay: Binding affinity against 2-5A-dependent RNase L in mouse L cell extract using ppp5'A2p5'A2'p5'A3'[32P]pCp as a radioactive probe; format: cell-free; how it was run: as §4
Mus musculus [20] = species: Mus musculus; assay: Compound measured for the stability in 20% mouse in L cell extracts in the presence of ATP at 0 min.; format: functional, organism-based
Mus musculus [21] = species: Mus musculus; assay: Compound measured for the stability in 20% mouse in L cell extracts in the absence ot ATP at 0 min.; format: functional
Mus musculus [22] = species: Mus musculus; assay: Compound measured for the stability in 20% mouse in L cell extracts in the absence ot ATP at 150 min; format: functional
Mus musculus [23] = species: Mus musculus; assay: Compound measured for the stability in 20% mouse in L cell extracts in the absence ot ATP at 12 hr; format: functional
Mus musculus [24] = species: Mus musculus; assay: Compound measured for the stability in 20% mouse in L cell extracts in the presence ot ATP at 150 min; format: functional
Mus musculus [25] = species: Mus musculus; assay: Compound measured for the stability in 20% mouse in L cell extracts in the absence ot ATP at 75 min; format: functional
Mus musculus [26] = species: Mus musculus; assay: Compound measured for the stability in 20% mouse in L cell extracts in the absence ot ATP at 240 min; format: functional, organism-based
Mus musculus [27] = species: Mus musculus; assay: Compound measured for the stability in 20% mouse in L cell extracts in the presence ot ATP at 40 min.; format: functional, organism-based
Mus musculus [28] = species: Mus musculus; assay: Compound measured for the stability in 20% mouse in L cell extracts in the presence ot ATP at 75 min; format: functional, organism-based
Mus musculus [29] = species: Mus musculus; assay: Compound measured for the stability in 20% mouse in L cell extracts in the absence ot ATP at 40 min.; format: functional, organism-based
Mus musculus [30] = species: Mus musculus; assay: Compound measured for the stability in 20% mouse in L cell extracts in the presence ot ATP at 12 hr; format: functional, organism-based

pIC50 [1]: 8.64
Structure (SMILES): Nc1ncnc2c1ncn2[C@@H]1O[C@H](CO[P@](=O)(O)O[C@@H]2[C@H](O)[C@@H](CO[P@](=O)(O)O[C@@H]3[C@H](O)[C@@H](CO[P@](=O)(O)O[P@@](=O)(O)OP(=O)(O)O)O[C@H]3n3cnc4c(N)ncnc43)O[C@H]2n2cnc3c(N)ncnc32)[C@@H](O)[C@H]1O

pIC50 [2]: < 4.30
Relative activity [3]: < 5e-05
Activity [4]: 6e-07
Relative ability [4]: 0.0012
Structure (SMILES): Nc1ncnc2c1nc(Br)n2[C@@H]1O[C@H](COP(=O)(O)O[C@@H]2[C@H](O)[C@@H](COP(=O)(O)O[C@@H]3[C@H](O)[C@@H](CO)O[C@H]3n3c(Br)nc4c(N)ncnc43)O[C@H]2n2c(Br)nc3c(N)ncnc32)[C@@H](O)[C@H]1O

Relative activity [14]: 0.05
pIC50 [1]: 7.34
Activity [4]: 3e-09
Relative ability [4]: 0.23
Structure (SMILES): Nc1ncnc2c1nc(Br)n2[C@@H]1O[C@H](COP(=O)(O)O[C@@H]2[C@H](O)[C@@H](COP(=O)(O)O[C@@H]3[C@H](O)[C@@H](COP(=O)(O)OP(=O)(O)O)O[C@H]3n3c(Br)nc4c(N)ncnc43)O[C@H]2n2c(Br)nc3c(N)ncnc32)[C@@H](O)[C@H]1O
Stability (Mus musculus [5]): 71%
Stability (Mus musculus [6]): 80%
Stability (Mus musculus [7]): 100%
Stability (Mus musculus [8]): 70%
Stability (Mus musculus [9]): 100%
Stability (Mus musculus [10]): 47%
Stability (Mus musculus [11]): 0%
Stability (Mus musculus [12]): 70%
Stability (Mus musculus [13]): 55%
Stability (Mus musculus [15]): 0%
Stability (Mus musculus [16]): 87%
Stability (Mus musculus [17]): 67%

pIC50 [2]: 6.15
Relative activity [3]: 0.0033
Activity [4]: 4e-09
Relative ability [4]: 0.18
Structure (SMILES): Nc1ncnc2c1nc(Br)n2[C@@H]1O[C@H](COP(=O)(O)O[C@@H]2[C@H](O)[C@@H](COP(=O)(O)O[C@@H]3[C@H](O)[C@@H](COP(=O)(O)O[C@@H]4[C@H](O)[C@@H](COP(=O)(O)O)O[C@H]4n4c(Br)nc5c(N)ncnc54)O[C@H]3n3c(Br)nc4c(N)ncnc43)O[C@H]2n2c(Br)nc3c(N)ncnc32)[C@@H](O)[C@H]1O

Relative activity [14]: 0.015
Activity [19]: 8e-09
Relative ability [19]: 0.088
pIC50 [1]: 6.82
Structure (SMILES): Nc1ncnc2c1nc(Br)n2[C@@H]1O[C@H](COP(=O)(O)O[C@@H]2[C@H](O)[C@@H](COP(=O)(O)O[C@@H]3[C@H](O)[C@@H](COP(=O)(O)OP(=O)(O)OP(=O)(O)O)O[C@H]3n3c(Br)nc4c(N)ncnc43)O[C@H]2n2c(Br)nc3c(N)ncnc32)[C@@H](O)[C@H]1O
Stability (Mus musculus [5]): 46%
Stability (Mus musculus [18]): 36%
Stability (Mus musculus [7]): 48%
Stability (Mus musculus [8]): 3%
Stability (Mus musculus [9]): 71%
Stability (Mus musculus [10]): 0%
Stability (Mus musculus [12]): 16%
Stability (Mus musculus [16]): 54%

pIC50 [2]: < 4.40
Relative activity [3]: < 6e-05
Activity [4]: 3e-09
Relative ability [4]: 0.23
Structure (SMILES): Nc1ncnc2c1nc(Br)n2[C@H]1O[C@@H](COP(=O)(O)O[C@H]2[C@@H](O)[C@H](COP(=O)(O)O[C@H]3[C@@H](O)[C@H](COP(=O)(O)O[C@H]4[C@@H](O)[C@H](COP(=O)(O)O[C@H]5[C@@H](O)[C@H](COP(=O)(O)O)O[C@@H]5n5c(Br)nc6c(N)ncnc65)O[C@@H]4n4c(Br)nc5c(N)ncnc54)O[C@@H]3n3c(Br)nc4c(N)ncnc43)O[C@@H]2n2c(Br)nc3c(N)ncnc32)[C@H](O)[C@@H]1O

Relative activity [14]: 0.0023
Relative ability [19]: 0.035
pIC50 [1]: 6.00
Activity [4]: 2e-08
Structure (SMILES): Nc1ncnc2c1nc(Br)n2[C@@H]1O[C@H](COP(=O)(O)O[C@@H]2[C@H](O)[C@@H](COP(=O)(O)O[C@@H]3[C@H](O)[C@@H](COP(=O)(O)O)O[C@H]3n3c(Br)nc4c(N)ncnc43)O[C@H]2n2c(Br)nc3c(N)ncnc32)[C@@H](O)[C@H]1O
Stability (Mus musculus [20]): 100%
Stability (Mus musculus [21]): 100%
Stability (Mus musculus [22]): 77%
Stability (Mus musculus [23]): 22%
Stability (Mus musculus [24]): 84%
Stability (Mus musculus [25]): 82%
Stability (Mus musculus [26]): 76%
Stability (Mus musculus [27]): 99%
Stability (Mus musculus [28]): 89%
Stability (Mus musculus [29]): 88%
Stability (Mus musculus [30]): 53%

pIC50 [2]: < 3.70
Relative activity [3]: < 1e-05
Activity [4]: 3e-08
Relative ability [4]: 0.023
Structure (SMILES): Nc1ncnc2c1nc(Br)n2[C@@H]1O[C@H](COP(=O)(O)O[C@@H]2[C@H](O)[C@@H](COP(=O)(O)O[C@@H]3[C@H](O)[C@@H](COP(=O)(O)O[C@@H]4[C@H](O)[C@@H](CO)O[C@H]4n4c(Br)nc5c(N)ncnc54)O[C@H]3n3c(Br)nc4c(N)ncnc43)O[C@H]2n2c(Br)nc3c(N)ncnc32)[C@@H](O)[C@H]1O

Relative activity [14]: 1
Structure (SMILES): Nc1ncnc2c1ncn2[C@@H]1O[C@H](COP(=O)(O)O[C@@H]2[C@H](O)[C@@H](COP(=O)(O)O[C@@H]3[C@H](O)[C@@H](COP(=O)(O)OP(=O)(O)OP(=O)(O)O)O[C@H]3n3cnc4c(N)ncnc43)O[C@H]2n2cnc3c(N)ncnc32)[C@@H](O)[C@H]1O
